# Assay outcomes (PubChem)
# Hits are enriched below; roughly 3.3% of the tested compounds scored in any of these assays.
# ATG4B inhibitor – inhibitors of human ATG4B cysteine protease | AID 504462 | hit rate 0.51% among 340,000 | Q9Y4P1 | ATG4B cleavage of LC3-PLA2, NBD-HPC fluorescence, 1 h | inhibition, % at 8.33 µM; in the data active = inhibition above about 40%
# Myeloid diff MLP – compounds promoting myeloid differentiation; ER-HoxA9 myeloid progenitors, lysozyme-GFP differentiation, flow cytometry; calls only at 10 µM; hit rate 1% among 360,000;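 active = normalized GFP-positive differentiation at or above the plate's own cutoff, the solvent-only control mean plus 3 SD; inconclusive = no clear call, values can overlap the other calls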;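 also: cells exposed to compound for four days before flow analysis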
# CendR NRP1 mod – alters CendR peptide binding to human NRP-1 | FAM-RPARPAR peptide binding to NRP-1, fluorescence polarization | O14786 | hit rate 0.85% among 360,000 | AID 602438 | inhibition, % at 25 µM;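 active = inhibition or corrected inhibition above about 18%, plus a signal ratio from 0.5 to 1.5, limit read from the data, passing the limit was not always enough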
# Target sequence (O14786 whole entry, looked up): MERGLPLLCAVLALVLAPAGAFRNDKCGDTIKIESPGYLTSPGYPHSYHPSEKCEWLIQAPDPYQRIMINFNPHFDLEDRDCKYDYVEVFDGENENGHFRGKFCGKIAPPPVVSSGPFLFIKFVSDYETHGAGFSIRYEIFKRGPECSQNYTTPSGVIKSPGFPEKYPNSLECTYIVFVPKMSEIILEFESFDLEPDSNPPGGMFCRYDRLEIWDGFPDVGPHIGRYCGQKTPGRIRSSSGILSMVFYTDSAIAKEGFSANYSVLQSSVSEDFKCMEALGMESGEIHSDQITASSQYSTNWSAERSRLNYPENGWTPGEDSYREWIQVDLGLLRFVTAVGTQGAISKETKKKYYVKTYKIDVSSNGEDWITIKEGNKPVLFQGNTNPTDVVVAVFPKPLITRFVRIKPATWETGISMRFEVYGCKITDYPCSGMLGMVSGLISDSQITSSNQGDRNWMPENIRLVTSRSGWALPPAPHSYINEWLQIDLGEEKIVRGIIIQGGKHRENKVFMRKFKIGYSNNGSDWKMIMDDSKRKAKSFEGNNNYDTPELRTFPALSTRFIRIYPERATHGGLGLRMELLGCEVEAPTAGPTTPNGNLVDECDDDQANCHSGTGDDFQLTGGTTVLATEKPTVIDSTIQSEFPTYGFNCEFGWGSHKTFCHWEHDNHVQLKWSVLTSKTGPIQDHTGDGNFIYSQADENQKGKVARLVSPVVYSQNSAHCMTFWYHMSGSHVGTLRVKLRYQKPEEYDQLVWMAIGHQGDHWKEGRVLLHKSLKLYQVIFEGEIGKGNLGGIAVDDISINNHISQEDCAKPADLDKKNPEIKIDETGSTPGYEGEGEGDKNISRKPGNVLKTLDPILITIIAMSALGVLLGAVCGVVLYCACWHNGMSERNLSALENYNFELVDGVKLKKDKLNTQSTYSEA
# Exocytosis inh – lytic granule exocytosis inhibition; inhibition, % at 10 µM; hit rate 0.66% among 360,000; AID 651702; TALL-104 LAMP-1 surface exposure, flow cytometry; cells stimulated with thapsigargin and PMA;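 active = inhibition above about 55%, limit read from the data; inconclusive = no clear call, values can overlap the other calls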
# ABCB6 inh 2 – blocks the human ABCB6 transporter; Q9NP58; K562-ABCB6 porphyrin accumulation, flow cytometry, 1 h; active compounds read low; fluorescence ratio to DMSO, % at 10 µM; hit rate 0.19% among 360,000;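 active = fluorescence ratio to DMSO below 75%, the collection mean minus 3 SD; inconclusive = too few cells collected in the well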;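 also: signal is porphyrin accumulated inside mitochondria; lower ratio means ABCB6 inhibition with less porphyrin fluorescence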
# Arrestin-AP2 inh – human beta-arrestin and AP2 interaction inhibition; hit rate 0.31% among 340,000; FITC-arrestin peptide / GST-AP2 beads, flow cytometry; AP2 beta2 appendage carries R879A mutation; inhibition, % at 10 µM;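 active = inhibition above a set limit, near 3 SD of compounds lacking own fluorescence, cut at about 54% in these data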
#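 System: GST-AP2 R879A glutathione beads. Medium: PBS with 0.05% Tween 20 and 0.1% BSA. Also added: FITC-arrestin peptide, 50 nM. Incubation: 12 min plus 1 h, RT. Measured by: high-throughput flow cytometry of beads, ex 488, em 535 nm. Evaluation: percent drop in bead-associated FITC signal.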
# ATG4B confirm – confirmation of human ATG4B inhibitors; inhibition, % at 8.33 µM; hit rate 92% among 320; ATG4B protease fluorescent substrate cleavage assay; shares compounds with ATG4B inhibitor; in the data active = inhibition above about 39%
# PLA2 counter – PLA2 (human) inhibition in ATG4B counter-screen; shares compounds with ATG4B inhibitor; purified PLA2, NBD-C6-HPC fluorescence, 45 min; inhibition, % at 8.33 µM; hit rate 66% among 1,600; AID 588402; in the data active = inhibition above about 50%
# Numbers stand for hits; 0 = inactive; ? = inconclusive; - = no result given.
SMILES,ATG4B inhibitor,Myeloid diff MLP,CendR NRP1 mod,Exocytosis inh,ABCB6 inh 2,Arrestin-AP2 inh,PLA2 counter,others
CCOC(=O)[C@@H]1[C@H]2COc3ccc(Br)cc3[C@H]2N2C(=O)N(c3ccc(C)cc3)C(=O)[C@]12C,0,0,0,0,0,0,-,
CCN(CC1CCCN(CCc2cccc(OC)c2)C1)C(=O)C=C(C)C (centres undefined),0,0,0,0,0,0,-,
O=C(O)c1ccc(S(=O)(=O)/N=C2\C=C(Nc3ccccc3F)C(=O)c3ccccc32)cc1,77,0,19,0,0,0,75,
COc1cc(/C=C(\NC(=O)c2cc(OC)c(OC)c(OC)c2)C(=O)NC(C(=O)O)c2ccccc2)cc(OC)c1OC (centres undefined),0,0,0,0,0,0,-,
O=C(O)c1cc(-c2ccc(-c3c(-c4ccc5c(c4)OCO5)noc3-c3ccsc3)cc2)nc2ccccc12,62,0,0,0,0,0,0,ATG4B confirm=0
S=C(Nc1ccc(-c2nc3ccccc3[nH]2)cc1)Nc1cccnc1,0,0,0,0,0,0,-,
O=C(Nc1nnc(CSCc2ccccc2F)s1)c1cccc([N+](=O)[O-])c1,51,0,0,0,0,0,58,
O=C(c1cc(COc2c(F)cccc2F)on1)N1CCC(c2ccccc2Cl)C1 (centres undefined),40,0,0,0,0,0,55,
O=C(NC(Cc1ccccc1)C(=O)O)OCC1c2ccccc2-c2ccccc21 (centres undefined),44,0,0,0,0,0,63,
Cc1ccc(-n2cc(CN3CCNC(=O)CC3)c(-c3ccc(F)cc3)n2)cc1,0,0,0,0,0,0,-,
CC(C)C(Sc1nc(-c2ccccc2)cc(-c2ccccc2)c1C#N)C(=O)O (centres undefined),46,0,0,0,0,0,0,ATG4B confirm=61
COc1ccc(NC(=O)CSc2nnnn2C)c([N+](=O)[O-])c1,0,0,0,0,0,0,-,
CC(Sc1nccn1C)C(=O)c1c(N)n(C)c(=O)n(C)c1=O (centres undefined),0,0,0,0,0,0,-,
Cc1cccnc1C(NC(=O)C1CCN(Cc2ccc3ccccc3n2)CC1)c1ccc(Cl)cc1 (centres undefined),-,0,0,0,0,-,-,
Cc1ccc(C(C)NC(=S)NCc2ccc(F)cc2)c(C)c1 (centres undefined),44,0,0,0,0,0,52,
COc1ccc(CNc2ncnc3cc(Cl)ccc23)cc1OC,0,0,0,0,0,0,-,
COc1ccc(-c2nc(N)ncc2-c2ccccc2)c(O)c1,0,0,0,0,0,0,-,
Cc1ccccc1CN(c1ccc(C(=O)N/N=C/c2ccc(OCC(N)=O)cc2)cc1)S(C)(=O)=O,46,0,0,0,0,0,0,
O=C(CCC1CCCC1)NCCS(=O)(=O)N1CCN(c2ccccc2F)CC1,0,0,0,0,0,0,-,
CN(C)c1ccc(N=Nc2ccc(S(N)(=O)=O)cc2)cc1,0,0,0,0,0,0,-,
Clc1ccc2c(N/N=C/c3ccccc3Br)ccnc2c1,48,?,0,92,0,0,0,ATG4B confirm=56
COC[C@H]1CCCN1c1ccc2c(c1)O[C@H](COCc1ccccc1)CN([C@@H](C)c1ccccc1)S2(=O)=O,-,0,0,0,0,-,-,
Cc1ccc(C(=O)Nc2cccnc2Cl)cc1Cl,0,0,0,0,0,0,-,
CC(C)(C)c1ccc(C(=O)N2CCNCC2)cc1,0,0,0,0,0,0,-,
O=[N+]([O-])c1ccccc1-c1cc(-c2cc(Cl)ccc2O)n[nH]1,88.3,0,0,0,0,0,84.8,
SMILES,ATG4B inhibitor,Myeloid diff MLP,CendR NRP1 mod,Exocytosis inh,ABCB6 inh 2,Arrestin-AP2 inh,PLA2 counter,others
c1ccc(-c2nc(NCc3cccnc3)c3ccccc3n2)cc1,0,0,0,0,0,0,-,
CN(CC(=O)NCC1CCCO1)S(=O)(=O)c1cc(Cl)ccc1Cl (centres undefined),93.0,0,0,0,0,0,0,
N#Cc1ccccc1S(=O)(=O)N1CCN(C(=O)c2cccc(S(=O)(=O)N3CCCC3)c2)CC1,0,0,0,0,0,0,-,
CCNc1ccc(Br)cc(C(=O)/C=C/c2ccccc2Cl)c1=O,51,0,0,0,0,0,0,
CCCOc1cccc(C(=O)N/N=C/c2coc3ccccc3c2=O)c1,42.8,0,0,0,0,0,73.8,
COC(=O)c1ccc(C(=O)N2CCCC(Nc3ccc(C(C)C)cc3)C2)cc1 (centres undefined),81,0,0,0,0,0,82,
CC(=O)c1ccc(NC(=O)CNc2cc(S(=O)(=O)N3CCOCC3)ccc2N2CCCC2)cc1,0,0,0,0,0,0,-,
COc1cccc(CNC(=O)C2CCN(S(=O)(=O)c3ccc4c(c3)CC(C)N4C(=O)C3CC3)CC2)c1 (centres undefined),56,0,0,0,0,0,58,
COc1ccc(-c2cc(C(F)F)n3ncc(C(=O)N4CCc5ccccc54)c3n2)cc1,0,0,0,0,0,-,-,
S=C(Nc1cccc(Cl)c1)Nc1ccccc1Oc1ccccc1,86,0,0,0,0,0,88,
O=C(COc1ccc(S(=O)(=O)Nc2ccccc2)cc1)NCc1ccncc1,0,0,0,0,0,0,-,
O=C(Cc1c(F)cccc1Cl)OCC(=O)c1ccc[nH]1,0,0,0,0,0,0,-,
Clc1ccccc1Nc1ncnc2c1nnn2Cc1ccccc1,56,0,0,0,0,0,58,
COc1cc(C(N)=O)cc(Cl)c1OCc1ccccc1,59.8,0,0,0,0,0,60.0,
CCn1nc([N+](=O)[O-])c(C(C#N)c2nc3ccccc3n2C)c(Cl)c1=O (centres undefined),72,0,0,0,0,0,75,
CC(=O)Nc1ccc(Oc2cc(C#N)c(C#N)cc2N2CCCCCC2)cc1,0,0,0,0,0,0,-,
COc1ccc2c(c1)[nH]c1c(N3CCN(Cc4ccc5c(c4)OCO5)CC3)ncnc12,45,0,0,0,0,0,58,
COc1ccc(OC)c(N(CC(=O)N2CCCC2)S(=O)(=O)c2ccc(OC)c(OC)c2)c1,0,0,0,0,0,0,-,
Oc1c(Br)cc(Br)cc1C=NCc1ccccc1,73.5,0,0,0,0,0,71.5,
Clc1cccc(-c2nc(NCc3cccnc3)c3ccccc3n2)c1,64,0,0,0,0,0,70,
COc1ccc(F)cc1S(=O)(=O)NCc1cc(=O)n(C)c(=O)n1C,0,?,0,0,0,0,-,
COc1ccc(-n2c(C)c(C(C)=O)c3cc(OCC(N)=O)ccc32)cc1,49.9,0,0,0,0,0,57.9,
Cn1c(-c2c(N)n(CCCc3ccccc3)c3nc4ccccc4nc23)nc2ccccc21,42.4,0,0,0,0,0,51.6,
